In ChEMBL document CHEMBL4257575, “Discovery of Novel Flavonoid Dimers To Reverse Multidrug Resistance Protein 1 (MRP1, ABCC1) Mediated Drug Resistance in Cancers Using a High Throughput Platform with "Click Chemistry"” (J Med Chem, 2018) one finds Survival data, which are given here for 60 compounds.

This data set addresses Multidrug resistance-associated protein 1 (Homo sapiens, UniProt P33527). The experiment in a line: Inhibition of MRP1 in human 2008/MRP1 cells assessed as potentiation of doxorubicin-induced cytotoxicity by measuring cell survival at 2 uM after 5 days by MTS assay relative to control. It is filed as cell-based. The settings on record: 120 h. The gist of the method: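 2008/MRP1 cells (retroviral human MRP1 transfectant; RPMI 1640, 10% FBS) at 4,000 per well, with 100 nM doxorubicin plus crude, unpurified click products in DMSO: 2 µM in the primary screen, 1 µM in the secondary. Incubated 5 days at 37 °C. MTS/PMS added for 2 h at 37 °C, absorbance read at 490 nm. % survival is relative to wells without DOX or product. Run in triplicate, at least three experiments.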

Sequence of Multidrug resistance-associated protein 1 (P33527 whole entry): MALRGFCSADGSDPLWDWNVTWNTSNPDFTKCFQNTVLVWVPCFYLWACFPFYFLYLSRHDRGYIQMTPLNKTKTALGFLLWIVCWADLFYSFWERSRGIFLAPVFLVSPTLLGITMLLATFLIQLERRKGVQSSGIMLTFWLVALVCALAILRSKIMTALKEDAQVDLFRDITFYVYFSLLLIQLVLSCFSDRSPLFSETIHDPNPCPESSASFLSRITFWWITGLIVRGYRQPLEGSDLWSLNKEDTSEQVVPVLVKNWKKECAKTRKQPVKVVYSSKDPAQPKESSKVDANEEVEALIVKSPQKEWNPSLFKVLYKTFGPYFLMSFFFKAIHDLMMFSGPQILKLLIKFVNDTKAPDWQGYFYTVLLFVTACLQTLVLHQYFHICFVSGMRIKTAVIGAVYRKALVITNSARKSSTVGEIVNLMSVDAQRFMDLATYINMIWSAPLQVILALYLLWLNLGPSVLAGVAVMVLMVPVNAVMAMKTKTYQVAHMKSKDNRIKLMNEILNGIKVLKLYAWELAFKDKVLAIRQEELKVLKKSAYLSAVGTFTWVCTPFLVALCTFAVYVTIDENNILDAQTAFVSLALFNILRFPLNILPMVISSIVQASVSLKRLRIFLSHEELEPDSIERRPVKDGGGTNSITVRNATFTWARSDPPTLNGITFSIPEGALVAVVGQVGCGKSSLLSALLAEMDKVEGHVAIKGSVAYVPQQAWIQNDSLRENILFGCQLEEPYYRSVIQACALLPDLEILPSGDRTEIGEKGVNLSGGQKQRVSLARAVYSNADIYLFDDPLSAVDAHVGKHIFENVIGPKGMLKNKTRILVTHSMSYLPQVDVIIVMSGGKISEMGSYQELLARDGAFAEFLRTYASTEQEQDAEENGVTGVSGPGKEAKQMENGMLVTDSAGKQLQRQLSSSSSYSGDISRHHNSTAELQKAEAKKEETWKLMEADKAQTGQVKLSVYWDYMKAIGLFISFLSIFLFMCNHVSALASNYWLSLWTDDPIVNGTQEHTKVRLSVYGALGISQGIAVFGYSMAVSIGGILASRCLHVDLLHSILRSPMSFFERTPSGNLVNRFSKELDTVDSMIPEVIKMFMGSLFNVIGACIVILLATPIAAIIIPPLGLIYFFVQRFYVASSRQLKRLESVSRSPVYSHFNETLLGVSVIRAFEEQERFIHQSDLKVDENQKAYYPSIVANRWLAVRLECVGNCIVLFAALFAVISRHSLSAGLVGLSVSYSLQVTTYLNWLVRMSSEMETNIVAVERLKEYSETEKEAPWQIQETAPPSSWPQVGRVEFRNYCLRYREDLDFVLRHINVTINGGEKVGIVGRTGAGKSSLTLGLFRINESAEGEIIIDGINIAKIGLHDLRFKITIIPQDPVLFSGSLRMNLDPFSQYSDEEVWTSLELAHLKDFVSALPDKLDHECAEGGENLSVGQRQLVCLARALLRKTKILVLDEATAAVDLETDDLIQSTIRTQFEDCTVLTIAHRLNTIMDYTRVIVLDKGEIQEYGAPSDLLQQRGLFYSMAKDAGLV

Turning to `O=c1cc(-c2ccc(OCCOCCOCCn3cc(CCCOc4ccc5c(=O)cc(-c6ccccc6)oc5c4)nn3)cc2)oc2ccccc12`, the Survival stood at 54%.
Consider `Cc1ccc(C(=O)/C=C/c2ccc(OCCCCc3cn(CCOCCOCCOc4ccc(-c5cc(=O)c6cc(C)ccc6o5)cc4)nn3)cc2)c(O)c1`, for which the Survival was found to be 61%.
On to `C#CCCCCOc1ccc(C=O)cc1`, for which the Survival is given as 86%.
In the case of `O=c1cc(-c2ccc(OCCOCCOCCn3cc(CN4CCN(Cc5cn(CCOCCOCCOc6ccc(-c7cc(=O)c8ccccc8o7)cc6)nn5)CC4)nn3)cc2)oc2ccccc12`, the Survival amounted to 100%.
As to `O=c1cc(-c2ccccc2)oc2cc(OCCOCCOCCn3cc(CNc4ccccc4)nn3)ccc12`, the Survival came to 90%.
As to `C#CCCCCOc1ccc(/C=C/C(=O)c2ccccc2O)cc1`, the Survival was 102%.
For the compound `O=C(/C=C/c1ccc(OCCCCc2cn(CCOCCOCCOc3ccc(-c4cc(=O)c5cc(F)ccc5o4)cc3)nn2)cc1)c1ccccc1O`, the Survival worked out at 56%.
As for `C#CCCCOc1ccc(-c2cc(=O)c3c(OCc4ccccc4)cc(OCOC)cc3o2)cc1`, the Survival turned out to be 67%.
Consider `O=c1cc(-c2ccccc2)oc2cc(OCCn3cc(CN(Cc4cn(CCOc5ccc6occ(-c7ccccc7)c(=O)c6c5)nn4)Cc4cn(CCOc5ccc6occ(-c7ccccc7)c(=O)c6c5)nn4)nn3)ccc12`, for which the Survival is 87%.
For `Cc1ccc2oc(-c3ccc(OCCOCCOCCn4cc(CCCOc5ccc6c(=O)cc(-c7ccccc7)oc6c5)nn4)cc3)cc(=O)c2c1`, the Survival is listed as 55%.
With `CN(CCN(C)Cc1cn(CCOCCOCCOc2ccc(-c3cc(=O)c4cc(F)ccc4o3)cc2)nn1)Cc1cn(CCOCCOCCOc2ccc(-c3cc(=O)c4cc(F)ccc4o3)cc2)nn1`, the Survival stood at 79%.
With `O=C1c2ccccc2C(=O)N1CCc1cn(CCOCCOc2cccc(-c3oc4ccccc4c(=O)c3OCc3ccccc3)c2)nn1`, the Survival was found to be 62%.
With `O=c1cc(-c2ccccc2)oc2cc(OCCCCc3cn(CCOc4cccc5c(=O)cc(-c6ccccc6)oc45)nn3)ccc12`, the Survival was found to be 60%.
`C#CCCCCOc1ccc(/C=C/C(=O)c2cc(CC)ccc2O)cc1`: the Survival worked out at 103%.
Turning to `O=c1cc(-c2ccccc2)oc2cc(OCCOCc3cn(CCOc4cccc5c(=O)cc(-c6ccccc6)oc45)nn3)ccc12`, the Survival is reported as 68%.
For the compound `Cc1ccc2oc(-c3ccc(OCCOCCOCCn4cc(CCCCOc5ccc(/C=C/C(=O)c6ccc(F)cc6O)cc5)nn4)cc3)cc(=O)c2c1`, the Survival was 63%.
With `O=c1c(OCc2ccccc2)c(-c2ccc(OCCOCCOCCn3cc(-c4ccc(-c5cn(CCOCCOCCOc6ccc(-c7oc8ccccc8c(=O)c7OCc7ccccc7)cc6)nn5)cc4)nn3)cc2)oc2ccccc12`, the Survival came to 86%.
Take `C#CCN1CCN(CC#C)CC1`: the Survival was determined as 81%.
For `Cc1ccc(C(=O)/C=C/c2ccc(OCCCCc3cn(CCOCCOc4ccc(-c5oc6ccccc6c(=O)c5OCc5ccccc5)cc4)nn3)cc2)c(O)c1` the value was 66%; for `Cc1ccc2oc(-c3ccc(OCCOCCOCCn4cc(CCCOc5ccc(-c6cc(=O)c7ccccc7o6)cc5)nn4)cc3)cc(=O)c2c1`, 51%.
For `CN(CCN(C)Cc1cn(CCOCCOc2cccc(-c3oc4ccccc4c(=O)c3OCc3ccccc3)c2)nn1)Cc1cn(CCOCCOc2cccc(-c3oc4ccccc4c(=O)c3OCc3ccccc3)c2)nn1` the value was 83%; for `O=c1[nH]c(-c2ccc(OCCCc3cn(CCOCCOCCOc4ccc(-c5cc(=O)c6cc(F)ccc6o5)cc4)nn3)cc2)nc2ccccc12`, 51%.
The figure for `COCOc1cc(OCc2ccccc2)c2c(=O)cc(-c3ccc(OCCCc4cn(CCOCCOc5cccc(-c6oc7ccccc7c(=O)c6OCc6ccccc6)c5)nn4)cc3)oc2c1` is 74%; for `O=c1cc(-c2ccc(OCCCc3cn(CCOCCOCCOc4ccc(-c5cc(=O)c6ccccc6o5)cc4)nn3)cc2)oc2ccccc12` it is 56%; for `C#Cc1cccc(C#C)c1` it is 84%.
For `COc1cccc(COc2c(-c3ccc(OCCOCCn4cc(CCCCOc5ccc(C=O)cc5)nn4)cc3)oc3ccccc3c2=O)c1`, the Survival is reported as 76%.
`CN(CCN(C)Cc1cn(CCOCCOc2ccc(-c3cc(=O)c4ccccc4o3)cc2)nn1)Cc1cn(CCOCCOc2ccc(-c3cc(=O)c4ccccc4o3)cc2)nn1`: the Survival is on record as 87%.
For `C#CCCCCOc1ccc(/C=C/C(=O)c2ccc(C)cc2O)cc1`, the Survival is 100%.
Take `C#CCCCCOc1ccc(-c2cc(=O)c3cc(C)ccc3o2)cc1`: the Survival turned out to be 88%.
Consider `O=c1cc(-c2ccccc2)oc2cc(OCCn3cc(CN4CCN(Cc5cn(CCOc6ccc7occ(-c8ccccc8)c(=O)c7c6)nn5)CC4)nn3)ccc12`, for which the Survival turned out to be 93%.
`Cc1ccc2oc(-c3ccc(OCCOCCOCCn4cc(CCCCOc5ccc(C=O)cc5)nn4)cc3)cc(=O)c2c1`: the Survival was determined as 72%.
On to `C#CCCCOc1ccc(-c2nc3ccccc3c(=O)[nH]2)cc1`, for which the Survival was found to be 86%.
The figure for `Cc1ccc(O)c(C(=O)/C=C/c2ccc(OCCCCc3cn(CCOc4cccc5c(=O)cc(-c6ccccc6)oc45)nn3)cc2)c1` is 77%; for `[N-]=[N+]=NCCOCCOc1ccc2c(=O)cc(-c3ccccc3)oc2c1` it is 91%.
As to `O=c1[nH]c(-c2ccc(OCCCc3cn(CCOc4cccc5c(=O)cc(-c6ccccc6)oc45)nn3)cc2)nc2ccccc12`, the Survival amounted to 67%.
Consider `O=c1c(OCc2ccccc2)c(-c2ccc(OCCOCCn3cc(-c4cccc(-c5cn(CCOCCOc6ccc(-c7oc8ccccc8c(=O)c7OCc7ccccc7)cc6)nn5)c4)nn3)cc2)oc2ccccc12`, for which the Survival stood at 87%.
For `O=c1[nH]c(-c2ccc(OCCCc3cn(CCOCCOCCOc4ccc5c(=O)cc(-c6ccccc6)oc5c4)nn3)cc2)nc2ccccc12` the value was 60%; for `O=c1cc(-c2ccccc2)oc2cc(OCCOCCOCCn3cc(-c4cccc(-c5cn(CCOCCOCCOc6ccc7c(=O)cc(-c8ccccc8)oc7c6)nn5)c4)nn3)ccc12`, 74%; for `O=c1c(OCc2ccccc2)c(-c2ccc(OCCOCCOCCn3cc(CN4CCN(Cc5cn(CCOCCOCCOc6ccc(-c7oc8ccccc8c(=O)c7OCc7ccccc7)cc6)nn5)CC4)nn3)cc2)oc2ccccc12`, 96%.
As for `Cc1ccc(O)c(C(=O)/C=C/c2ccc(OCCCCc3cn(CCOCCOCCOc4ccc(-c5cc(=O)c6cc(F)ccc6o5)cc4)nn3)cc2)c1`, the Survival came to 72%.
On to `O=c1cc(-c2ccc(OCCOCCOCCn3cc(CN(Cc4cn(CCOCCOCCOc5ccc(-c6cc(=O)c7ccccc7o6)cc5)nn4)Cc4cn(CCOCCOCCOc5ccc(-c6cc(=O)c7ccccc7o6)cc5)nn4)nn3)cc2)oc2ccccc12`, for which the Survival is reported as 77%.
For `O=c1cc(-c2ccccc2)oc2cc(OCCCCc3cn(CCOCCOCCOc4ccc(-c5oc6ccccc6c(=O)c5OCc5ccccc5)cc4)nn3)ccc12` the value was 63%.
As to `Cc1ccc2oc(-c3ccc(OCCOCCOCCn4cc(CCCOc5ccc(-c6cc(=O)c7cc(F)ccc7o6)cc5)nn4)cc3)cc(=O)c2c1`, the Survival worked out at 82%.
As for `O=Cc1ccc(OCCCCc2cn(CCOCCOc3ccc(-c4cc(=O)c5cc(F)ccc5o4)cc3)nn2)cc1`, the Survival is 78%.
Take `Cc1ccc(C(=O)/C=C/c2ccc(OCCCCc3cn(CCOCCOc4ccc(-c5cc(=O)c6ccccc6o5)cc4)nn3)cc2)c(O)c1`: the Survival is on record as 57%.
Turning to `O=c1cc(-c2ccccc2)oc2cc(OCCOCc3cn(CCOCCOc4cccc(-c5oc6ccccc6c(=O)c5OCc5ccccc5)c4)nn3)ccc12`, the Survival is recorded as 77%.
As to `O=c1cc(-c2ccc(OCCOCCOCCn3cc(CNc4ccccc4)nn3)cc2)oc2ccc(F)cc12`, the Survival stood at 90%.
Consider `O=c1cc(-c2ccccc2)oc2cc(OCCCc3cn(CCOCCOCCOc4ccc(-c5oc6ccccc6c(=O)c5OCc5ccccc5)cc4)nn3)ccc12`, for which the Survival is listed as 63%.
With `Cc1ccc(C(=O)/C=C/c2ccc(OCCCCc3cn(CCOCCOCCOc4ccc(-c5oc6ccccc6c(=O)c5OCc5ccccc5)cc4)nn3)cc2)c(O)c1`, the Survival was 71%.
Consider `[N-]=[N+]=NCCOCCOc1ccc(-c2oc3ccccc3c(=O)c2OCc2ccccc2)cc1`, for which the Survival amounted to 72%.
The figure for `O=C(/C=C/c1ccc(OCCCCc2cn(CCOc3cccc4c(=O)cc(-c5ccccc5)oc34)nn2)cc1)c1ccccc1O` is 85%.
`O=c1cc(-c2ccc(OCCCc3cn(CCOc4cccc5c(=O)cc(-c6ccccc6)oc45)nn3)cc2)oc2ccc(F)cc12`: the Survival came to 89%.
Turning to `COc1cccc(COc2c(-c3ccc(OCCOCCn4cc(CN(C)CCN(C)Cc5cn(CCOCCOc6ccc(-c7oc8ccccc8c(=O)c7OCc7cccc(OC)c7)cc6)nn5)nn4)cc3)oc3ccccc3c2=O)c1`, the Survival is 64%.
For the compound `O=c1cc(-c2ccccc2)oc2cc(OCCOCCOCCn3cc(CN(CCOc4ccc5c(=O)cc(-c6ccccc6)oc5c4)Cc4ccccc4)nn3)ccc12`, the Survival is recorded as 51%.
For `COCOc1cc(OCc2ccccc2)c2c(=O)cc(-c3ccc(OCCCc4cn(CCOCCOCCOc5ccc6c(=O)cc(-c7ccccc7)oc6c5)nn4)cc3)oc2c1` the value was 76%.
`COCOc1cc(OCc2ccccc2)c2c(=O)cc(-c3ccc(OCCCc4cn(CCOCCOCCOc5ccc(-c6cc(=O)c7cc(F)ccc7o6)cc5)nn4)cc3)oc2c1`: the Survival came to 58%.
For `O=c1cc(-c2ccccc2)oc2cc(OCCOCCn3cc(CNc4ccccc4)nn3)ccc12` the value was 88%; for `[N-]=[N+]=NCCOCCOc1ccc(-c2cc(=O)c3ccccc3o2)cc1`, 78%; for `O=c1c(OCc2ccccc2)c(-c2cccc(OCCOCCn3cc(-c4cccc(-c5cn(CCOCCOc6cccc(-c7oc8ccccc8c(=O)c7OCc7ccccc7)c6)nn5)c4)nn3)c2)oc2ccccc12`, 89%.
Take `COc1cccc(COc2c(-c3ccc(OCCCCc4cn(CCOCCOCCOc5ccc(-c6cc(=O)c7cc(F)ccc7o6)cc5)nn4)cc3)oc3ccccc3c2=O)c1`: the Survival came out at 60%.
